High-throughput results deposited in PubChem BioAssay by several laboratories.
NF-kB neuron act: NF-kB expression increase, human neuronal cells; NF-kB reporter expression; active compounds read high; fold change at 12.5 µM; actives 1.6% (n = 190,000); AID 1239; in the data active = fold change above about 3.3
STAT1 blocker: reduces IFN-gamma driven STAT1 reporter signal | actives 0.35% (n = 200,000) | inhibition, % at 5.5 µM | NIH 3T3 STAT1-luciferase reporter, luminescence;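 active = inhibition above a set limit, the mean inhibition across all tested compounds plus 3 SD, cut at about 34% in these data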
STAT3 activator: STAT3 signaling activation. activation (% of control), % at 5.6 µM. AID 871. actives 0.91% (n = 190,000). U3A cells, IL-6 STAT3-luciferase reporter, luminescence; 100% = signal with IL-6 EC80 alone;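 active = activation above the screen-wide mean of compound activation plus 3 SD, cut at about 130% in these data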
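Material: STAT1-lacking human U3A cells, STAT3 luciferase reporter | Benchmarks: IL-6-only wells as 100% reference | Probe or stimulus: IL-6 (33 ng/mL) | Timing: Compound 1 h, then IL-6 6 h at 37 °C | Detection: Luminescence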
STAT3 blocker: STAT3 signaling inhibition; U3A cells, IL-6 STAT3-luciferase reporter, luminescence; host cell line lacks STAT1; inhibition, % at 5.5 µM; actives 0.89% (n = 190,000); AID 862;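 active = inhibition above the mean inhibition across all screened compounds plus 3 SD, cut at about 44% in these data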
STAT1 act: increases IFN-gamma driven STAT1 reporter signal; actives 2.6% (n = 200,000); activation (% of control), % at 5.5 µM; NIH 3T3 STAT1-luciferase reporter, luminescence; 100% = IFN-gamma alone, no compound;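 active = activation above the screen-wide mean activation plus 3 SD, cut at about 130% in these data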
APP 5'UTR act: APP 5'UTR luciferase reporter activation; SH-SY5Y APP 5'UTR luciferase reporter, luminescence; zero percent = DMSO vehicle wells; activation, % at 2 µM; actives 1% (n = 190,000);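 active = activation above a set limit, based on mean plus 3 SD of controls, cut at about 140% in these data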
Large screens that a line does not name were inactive. This is a sample that favours compounds with a hit; in the whole collection about 4.9% have one here.

Cc1nnc(C)n1/N=C/c1ccccc1	none
O=C(Nc1ccc(N2CCN(C(=O)c3ccccc3)CC2)c(Cl)c1)c1ccco1	none
O=C(Nc1ccc(F)c(F)c1)c1cnc(-c2ccccc2)nc1-c1ccccc1	none
N#Cc1ncc(-c2ccc3c(c2)OCCOCCOCCOCCOCCO3)nc1C#N	NF-kB neuron act 6.7
CCOC(=O)CSc1ccc(-c2nc3cc(C)c(C)cc3[nH]2)cn1	none
CN(C)c1ccc(N=Cc2nc(-c3ccccc3)oc2O)cc1	none
Cc1c(C(=O)Nc2ccc(Cl)cc2)c2ccccn2c1CCc1ccncc1	none
O=C1N/C(=C/c2ccc(N3CCCC3)cc2)C(=O)N1c1ccccc1	STAT1 act 131
CC(=O)Nc1ccc2nc(NC(=O)C(Cl)(Cl)Cl)sc2c1	none
CN=C1S/C(=C\c2cn(C(C)=O)nc2-c2ccccc2)C(=O)N1C	none (no result: NF-kB neuron act)
CCCn1nnc(NC(=O)c2ccccc2Cl)n1	none
Cn1c(=O)c2c(ncn2CC(=O)OCC(=O)Nc2cc(Cl)ccc2Cl)n(C)c1=O	none
C(=C\c1nc2ccccc2[nH]1)/c1ccccc1	STAT1 blocker 43, STAT3 blocker 82, APP 5'UTR act 192
COc1ccc(S(=O)(=O)NCCc2nnc3ccc(SCC(=O)Nc4nc(C)cs4)nn23)cc1	none
O=c1oc2cc(Cl)ccc2n1CSc1nc2ccccc2s1	NF-kB neuron act 8.6
Cn1c(Cl)c(C(=O)Nc2ccccc2)c2ccccc21	STAT3 activator 158
Cc1ccnc(N=Cc2nc(-c3ccccc3Br)oc2O)c1	STAT1 act 142
N/C(=N\OC(=O)c1ccc(Cl)cc1Cl)c1cccnc1	NF-kB neuron act 6.3, STAT1 act 129
Cc1cc(C(=O)Nn2c(-c3ccc(Br)cc3)nc3ccccc3c2=O)ccc1[N+](=O)[O-]	none
Cc1cc(C(F)(F)F)n2ncc(-c3ccc(F)cc3)c2n1	none
O=C1CCC(c2ccccc2)=NN1Cc1c(F)cccc1Cl	none
COc1ccc(NC(=S)c2ccc(N(C)C)cc2)cc1	STAT1 act 149, APP 5'UTR act 135
CC(/C=N/NC(=O)Cc1cccs1)=C\c1ccco1	none
COC(=O)c1ccc(C(NC(=O)c2cccnc2)NC(=O)c2cccnc2)cc1	none
O=c1c(-c2ccc(F)cc2)coc2cc(O)ccc12	STAT1 act 146
O=C(NCc1ccccc1)c1noc2c1CCCCC2	STAT1 act 130
Cc1cc(C(=O)NCCc2ccccc2)ccc1[N+](=O)[O-]	STAT1 act 134
O=S(=O)(/N=C/c1c(O)ccc2ccccc12)c1cccs1	none
Brc1ccc(-c2csc(/N=C/N3CCOCC3)n2)cc1	STAT1 act 136.0
CCn1nc(C)cc1C(=O)N1CCc2c([nH]c3ccccc23)C1c1cc(F)ccc1F (configuration not stated)	STAT3 activator 150.4, STAT1 act 137.0
COc1cc(NC(=O)c2cc(CC(C)C)on2)c(OC)cc1Cl	STAT3 activator 136
C/C(=N\NC(=O)C1(C)CC1(Br)Br)c1ccc(NC(=O)c2ccc(C)o2)cc1 (configuration not stated)	none
O=C(O)c1cc2c(s1)-c1ccccc1OC2	none
O=C(N/N=C/c1ccc([N+](=O)[O-])cc1)c1[nH]ncc1Br	STAT1 act 131
O=[N+]([O-])c1ccc(/C=C/c2ccc3cccc([N+](=O)[O-])c3n2)cc1	none
Fc1ccc(C2CCCN2Cc2nc(Cc3ccccc3)no2)cc1 (configuration not stated)	none
Cc1cc(N2CCCC2)ccc1/C=C1\NC(=S)N(C)C1=O	STAT1 act 129.3
COc1cccc(CN2CCN(Cc3cccn3-c3cccnc3)CC2CCO)c1 (configuration not stated)	none
C/C(=N\NC(=O)c1cccnc1)c1ccc(OC2OCCOC2Oc2ccc(/C(C)=N/NC(=O)c3cccnc3)cc2)cc1 (configuration not stated)	none
CCOC(=O)NC(=O)CSc1nc(C)cc(C)c1C#N	NF-kB neuron act 3.4
COc1ccc(CCNC(=O)c2cnn3cccnc23)cc1OC	none
CC(C)c1ccc(NC(=O)c2cc(Br)ccc2Br)cc1	none
O=c1sc(N2CCN(c3ccccc3F)CC2)nc2ccsc12	NF-kB neuron act 3.6, STAT1 act 139
O=C(CC1NC(=O)NC1=O)Nc1ccc(Cl)cc1 (configuration not stated)	none
N=C1C(c2nc3ccccc3s2)=C(O)CN1C1CCCCC1	STAT1 act 147.2
O=C(CSc1n[nH]c(-c2ccccc2F)n1)NCC(=O)Nc1ccc(F)c(F)c1F	none
O=C(NNc1ccnc2cc(Cl)ccc12)C1CCCCC1	STAT1 blocker 36, STAT3 blocker 76
COc1ccc(C(=O)NCc2nnc(SCC(=O)Nc3cccc(F)c3)o2)cc1	none
O=C(Nc1ccc(CN2CCOCC2)cc1)c1cccc(F)c1	STAT1 act 132.9
O=C(Nc1ccc(Br)c(Cl)c1)c1ccco1	STAT1 act 135.4
O=C(Nc1nc2c(s1)CCCC2)Oc1ccccc1	none
O=C(NCC1COc2ccccc2O1)c1ccc(NC(=O)c2ccco2)cc1 (configuration not stated)	none
CN1CCc2nc3ccc(Cl)cc3c(-c3ccccc3Cl)c2C1	none
Cc1ccc(NC(=O)c2noc3c2CCC3)cc1C	NF-kB neuron act 8.3, APP 5'UTR act 182
CC(C)c1nnc(SCC(=O)N2CCOCC2)n1C	none
COc1ccc(NC(=O)C2CC(=O)OC23CCOC(C)(C)C3)cc1 (configuration not stated)	none
CN(C)/C=N/NC(=O)c1ccccc1	none
O=C(Nc1ccc(Cl)cc1)C1=Cc2ccccc2OC1	NF-kB neuron act 9.2, STAT1 act 143, APP 5'UTR act 210
Cc1ccc(CN=c2c([N+](=O)[O-])nn(-c3ccc4c(c3)OCCO4)n2O)cc1	STAT1 act 135
O=C(Nc1ccc(C(=O)N2CCCC2)cc1)c1ccccc1F	none
CCC(Sc1ncnc2c1nnn2-c1ccc(F)cc1)C(=O)OC (configuration not stated)	none
O=C(CSc1ccccn1)Nc1ccc2ccccc2c1	STAT1 act 132.1, APP 5'UTR act 137.1
NC(=O)c1ccsc1NC(=O)c1cc(=O)c2ccccc2o1	STAT1 act 138
CCOC(=O)C1=C(C)NC(C)=C(C(=O)OCC)C1c1ccc(O)cc1	none
Cc1ccc(S(=O)(=O)Nc2ccc3c4c(cccc24)CC3)c(C)c1	none (no result: NF-kB neuron act)
CSc1ncccc1C(=O)OCc1ccc([N+](=O)[O-])cc1	none
Cc1cc2cc(C)c(NCCNC(=O)c3cccs3)nc2cc1C	none
O=C(Nc1ccc2c(c1)OCO2)c1c(Cl)nc2sccn12	STAT1 act 131
CCOC(=O)/C(=C\c1ccc(OC(F)F)cc1)C1=Nn2c(nnc2-c2ccc(Cl)cc2)SC1	NF-kB neuron act 8.31
Cc1ccc(O)c(NC(=O)c2cc([N+](=O)[O-])ccc2Cl)c1	none
COc1ccc(-n2ncc3c(NCCCN4CCOCC4)ncnc32)cc1	STAT1 act 135.1
O=C(C1CCN(S(=O)(=O)c2cccc3cccnc23)CC1)N1CCN(C2CCCC2)CC1	none
CCNC(=O)COC(=O)c1cc(-c2ccccc2)nn1-c1ccccc1	none
CN1CCN(/C=N/c2sc3c(c2C#N)CCCCC3)CC1	STAT1 act 145.5
